Results on 13 compounds are retold here after PubChem BioAssay.

The nature of assay [1]: inhibitors of TNFa-induced NFkB p65 translocation, primary screen, imaging, HUVEC, MLSMR starter and 10KST1 sets (AID 438;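 active means inhibition above 20% together with a positive visual image hit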;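 further: compound added about 3h40 before a 20 min TNFalpha stimulation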;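 on inhibition: signal is the nuclear over cytoplasmic p65 intensity ratio per well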). Conditions: HUVEC TNFa-induced p65 nuclear translocation; cell count: measured here: nuclei count (cytotoxicity indicator), at 2.08 µM; inhibition: at 2 µM, stronger effect = higher value, 0% TNFa-plus-vehicle, 100% no-TNFa wells.
The nature of assay [2]: inhibitors of E-selectin induction by TNFa, primary screen, imaging, HUVEC, immunofluorescence, MLSMR starter and 10KST1 sets (AID 487;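 active means visually confirmed hit in the image check and inhibition above 20%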;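 on inhibition: signal is fraction of cell area covered by stained E-selectin grains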;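 on nuclei count: 100% = median nuclei count of all wells on the same plate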). Conditions: HUVEC TNFalpha-induced E-selectin immunofluorescence imaging, at 2 µM; inhibition: stronger effect = higher value; nuclei count: measured here: cell number, toxicity.
Assay [3] can be described thus: DUSP6 inhibitors restoring Erk phosphorylation by chemical complementation, primary imaging in DUSP6-transfected HeLa (AID 609;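 active means compounds giving at least 50% inhibition in the cell-based MKP-3 phosphatase rescue imaging test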;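 on inhibition: phospho-Erk level distribution per well compared with pooled transfected vehicle control wells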). As to conditions: HeLa MKP-3 transfected, phospho-Erk imaging KS statistic, at 10 µM, cells stimulated with TPA for 15 min.
In assay [4] the target is Dual specificity protein phosphatase 6 (Homo sapiens) (UniProt Q16828). The assay is described as above. As to conditions: HeLa MKP-3 transfected, phospho-Erk imaging KS statistic; at 10 µM; stronger effect = higher value; cells stimulated with TPA for 15 min.
Assay [5] concerns the target Voltage-gated potassium channel subunit beta-2 (Rattus norvegicus) (UniProt P62483). Put plainly: KvBeta enzyme negative modulators, primary screen, biochemical, NADPH fluorescence (AID 622;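 active means fluorescence slope higher than the sample average by over 3 SD, cut at about -0.22 in these data, passing the limit was not always enough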;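 further: slope of raw intensity against log time taken from 70 to 1610 s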). Conditions: recombinant KvBeta, 4-cyanobenzaldehyde reduction, at 10 µM, stronger effect = higher value.
For assay [6] the target is unchanged. Put plainly: KvBeta positive modulators, primary screen, biochemical, NADPH fluorescence (AID 623).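 Further: fluorescence intensity change per second fitted from 20 to 320 s.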 Conditions: Recombinant KvBeta, NADPH fluorescence decrease slope, 10 min; at 10 µM; stronger effect = lower value.
Assay [7] has as its target Alpha-2C adrenergic receptor (Homo sapiens) (UniProt P18825). Put plainly: modulators of alpha2C/GIRK thallium flux, primary screen, cell-based, HEK293 alpha2C/GIRK1/2 (AID 624;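 active means fluorescence slope after compound addition differing from the mean of all screened samples at 99.7% confidence, in either direction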;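 further: slope of fluorescence ratio to pre-addition baseline per second over 15 to 24 s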). As to conditions: thallium flux BTC fluorescence, at 10 µM, actives lie on both sides.
A short description of assay [8]: inhibitors of larval lipid processing in zebrafish, primary screen, whole organism, PED6 fluorescence, gall bladder and intestine (AID 686;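 active means a full or partial loss of lipid-probe fluorescence in the fish gall bladder, intestine or both, judged by eye; inactive means no fluorescence loss, or compound toxic to the fish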;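 further: larvae 5 to 7 days old with five fish per well; signal comes from phospholipase A2 cleavage of quenched PED6 carried via bile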). Conditions: Zebrafish larvae PED6 lipid processing, fluorescence scoring; screened at 20 µM (by protocol). The essentials: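 Incubation: overnight exposure of larvae to compound plus PED6 / Test system: live zebrafish larvae aged 5-7 days, whole organism / Amount: 5 larvae per well / Read-out basis: visual per-well fluorescence inhibition score / Signal: visual fluorescence microscopy scoring of gall bladder, gut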

Assay [9] can be described thus: inhibitors of Chlamydomonas gravitaxis, primary screen, whole organism, Chlamydomonas reinhardtii, WT vs cilia-less mutant, absorbance, 96-well (AID 463189;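 active means inhibition at or above 50% relative to wild type and mutant plate controls; inactive means inhibition below 50%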;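 further: 0% = wild type cc124 cells in DMSO and 100% = ciliumless bld1 mutant cells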). As to conditions: OD600 absorbance, 2 days, at 10 µM, stronger effect = higher value.
The mark [10] stands for this setting: measured here: cell density z-score.
Setting [11] is: measured here: nuclear c-Myc green intensity z-score.
Setting [12] is: measured here: nuclear pErk red intensity z-score, stronger effect = higher value.

The structures appear in SMILES notation. Activity calls are given as the source filed them.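 How the source made its calls, unless noted: active means NADPH fluorescence slope more negative than the mean of all samples by about 3 SD, 99.7% confidence; inactive means the rest.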

One may read the inhibition as the drop in the measured response relative to a control, in per cent.

Voltage-gated potassium channel subunit beta-2 (Rattus norvegicus), sequence (P62483 whole entry, looked up): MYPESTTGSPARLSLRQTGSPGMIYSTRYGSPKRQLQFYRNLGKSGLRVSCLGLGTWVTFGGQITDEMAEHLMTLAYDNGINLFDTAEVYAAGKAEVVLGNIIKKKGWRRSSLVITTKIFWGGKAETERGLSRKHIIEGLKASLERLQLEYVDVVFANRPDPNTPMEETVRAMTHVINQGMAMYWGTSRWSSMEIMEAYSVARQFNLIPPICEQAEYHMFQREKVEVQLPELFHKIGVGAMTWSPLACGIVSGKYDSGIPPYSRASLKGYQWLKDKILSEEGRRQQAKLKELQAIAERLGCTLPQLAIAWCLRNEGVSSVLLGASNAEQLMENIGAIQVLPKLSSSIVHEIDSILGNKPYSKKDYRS
Dual specificity protein phosphatase 6 (Homo sapiens), sequence (Q16828 whole entry, looked up): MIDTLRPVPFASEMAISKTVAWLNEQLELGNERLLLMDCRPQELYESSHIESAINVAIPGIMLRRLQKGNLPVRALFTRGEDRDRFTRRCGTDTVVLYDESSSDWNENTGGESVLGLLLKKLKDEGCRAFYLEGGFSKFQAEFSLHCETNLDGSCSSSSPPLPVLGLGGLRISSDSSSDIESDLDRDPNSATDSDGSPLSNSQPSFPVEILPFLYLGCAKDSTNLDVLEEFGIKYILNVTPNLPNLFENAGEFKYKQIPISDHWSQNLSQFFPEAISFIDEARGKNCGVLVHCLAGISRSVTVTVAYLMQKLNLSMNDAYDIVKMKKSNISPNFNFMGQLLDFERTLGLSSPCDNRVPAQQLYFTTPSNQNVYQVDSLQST
Alpha-2C adrenergic receptor (Homo sapiens), sequence (P18825 whole entry, looked up): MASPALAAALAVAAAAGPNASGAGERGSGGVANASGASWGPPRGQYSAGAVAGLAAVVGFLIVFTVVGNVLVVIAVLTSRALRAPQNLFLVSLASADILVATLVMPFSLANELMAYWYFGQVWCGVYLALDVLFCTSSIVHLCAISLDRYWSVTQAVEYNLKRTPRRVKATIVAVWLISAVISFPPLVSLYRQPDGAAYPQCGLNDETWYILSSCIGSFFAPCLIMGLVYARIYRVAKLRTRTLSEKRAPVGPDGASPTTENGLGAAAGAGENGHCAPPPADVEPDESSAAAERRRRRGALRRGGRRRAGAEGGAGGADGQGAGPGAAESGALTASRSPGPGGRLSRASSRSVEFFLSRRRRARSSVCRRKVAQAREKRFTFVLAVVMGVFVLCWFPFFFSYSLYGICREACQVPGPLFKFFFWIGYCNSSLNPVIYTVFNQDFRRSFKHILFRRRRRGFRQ

Regarding `COC(=O)CN(c1nc(C)cc(OC)n1)S(=O)(=O)c1ccccc1`, the cell count in assay [1] turned out to be 568. Besides, the inhibition in assay [1] is -3.9% (inactive); in assay [2], -82.4% (inactive); in [4] it was 3.56% (inactive); in assay [9], -16.2% (inactive). In assay [2], this compound registered a nuclei count of 122%. Also, the z-score was -1.67 in assay [3] (setting [10]), 0.823 in assay [3] (setting [11]) and -0.13 in assay [3] (setting [12]). Also, the fluorescence slope in assay [5] is -0.391 (inactive). Also, the NADPH fluorescence slope in assay [6] is -2.2e-05 (inactive). Moreover, the slope in [7] is 0.00529 (inactive). In addition, the result in assay [8] was inactive.

As to `CCCOc1ccc(CSC(CC(=O)O)C(=O)O)cc1` (centres undefined), the cell count in assay [1] worked out at 542. Moreover, the inhibition in assay [1] is 1.4% (inactive); in [2], -21% (inactive); in assay [4], -3.5% (inactive); in [9], 15.7% (inactive). The nuclei count in assay [2] is 124%. In addition, the z-score was 1.34 in assay [3] (setting [10]), -1.26 in [3] (setting [11]) and -1.51 in [3] (setting [12]). Also, the fluorescence slope in assay [5] was -0.332 (inactive). Besides, in assay [6], the NADPH fluorescence slope is 1.3e-05 (inactive). For the same compound, the slope in [7] is 0.00503 (inactive). The result in [8] was inactive.

Regarding `c1ccc(C2Nc3ccccc3-c3nc4ccccc4n32)nc1` (centres undefined), the cell count in assay [1] was determined as 467. Further, the inhibition in assay [1] was 5.5% (inactive); in assay [2] it was -27.5% (inactive); in assay [4], 12.3% (inactive); in [9], -35.3% (inactive). Besides, the nuclei count in [2] came to 101%. In addition, the z-score was -0.673 in assay [3] (setting [10]), 0.738 in assay [3] (setting [11]) and -0.0231 in assay [3] (setting [12]). In [5], the fluorescence slope was -0.495 (inactive). Further, the NADPH fluorescence slope in [6] is -1.1e-05 (inactive). In [7], the slope is 0.00682 (inactive). Besides, in assay [8], the outcome was inactive.

Take `O=C(c1cccc(Cl)c1)N1CCN(C(=O)c2ccccc2F)CC1`: the cell count in [1] is 359. Further, the inhibition was -17.3% (inactive) in assay [1], -357% (inactive) in assay [2], 1.75% (inactive) in [4] and -3.06% (inactive) in assay [9]. In assay [2], the nuclei count was 113%. Besides, the results for the z-score in [3] (setting [10]), in assay [3] (setting [11]) and in assay [3] (setting [12]) were -0.228, -0.0273 and -2.04, respectively. Besides, the fluorescence slope in [5] was -0.466 (inactive). In addition, the NADPH fluorescence slope in assay [6] was -1.8e-06 (inactive). Moreover, the slope in assay [7] was 0.00888 (inactive). Also, the compound was classed as inactive in assay [8].

As for `C=CCOn1c(=O)c(-c2cc3ccccc3o2)[n+]([O-])c2ccccc21`, in assay [1], the cell count was 536. The inhibition in assay [1] is -1.4% (inactive); in assay [2], -41.6% (inactive); in assay [4], -8.76% (inactive); in assay [9], 18.3% (inactive). For the same compound, in assay [2], the nuclei count was found to be 144%. For the same compound, the results for the z-score in [3] (setting [10]), in assay [3] (setting [11]) and in assay [3] (setting [12]) were -0.342, 0.414 and -0.0488, respectively. For the same compound, the fluorescence slope in [5] is -0.123 (inactive). Further, the NADPH fluorescence slope in [6] was 1.7e-05 (inactive). Further, the slope in [7] is 0.00548 (inactive). The compound was classed as inactive in [8].

Turning to `O=C(O)CC(SCc1ccc(C(=O)O)o1)C(=O)O` (centres undefined), the cell count in assay [1] stood at 330. The inhibition in assay [1] was -17.8% (inactive); in assay [2], -29.5% (inactive); in [4], 5.57% (inactive); in [9], 48.4% (inactive). Moreover, in [2], the nuclei count stood at 105%. Moreover, the z-score is 1.04 in [3] (setting [10]), -0.311 in assay [3] (setting [11]) and -0.367 in assay [3] (setting [12]). Further, the fluorescence slope in assay [5] is -0.528 (inactive). The NADPH fluorescence slope in [6] is -7.5e-06 (inactive). The slope in assay [7] is 0.00659 (inactive). For the same compound, the result in [8] was inactive.

As to `CN(C)c1ccc(-c2nn3c(-c4ccc(Cl)cc4)nnc3s2)cc1`, the cell count in [1] was 615. Further, the inhibition in [1] is -7.8% (inactive); in assay [2], -183% (inactive); in [4], 19.1% (inactive); in [9], 14.6% (inactive). Moreover, the nuclei count in assay [2] turned out to be 147%. In addition, the z-score in assay [3] (setting [10]) is 0.167; in assay [3] (setting [11]), -0.869; in [3] (setting [12]), -2.02. Also, in assay [5], the fluorescence slope was -0.409 (inactive). In addition, the NADPH fluorescence slope in [6] is -0.000319 (inactive). Further, the slope in [7] was 0.00702 (inactive). For the same compound, in assay [8], the compound was called inactive.

In the case of `OCCOCCNc1ncnc2c1cnn2-c1ccccc1`, in assay [1], the cell count worked out at 472. The inhibition was -2% (inactive) in assay [1], -38.9% (inactive) in [2], 16.8% (inactive) in assay [4] and 0.488% (inactive) in assay [9]. In assay [2], the nuclei count stood at 162%. The z-score in assay [3] (setting [10]) is -0.85; in assay [3] (setting [11]), 1.86; in assay [3] (setting [12]), 0.161. For the same compound, the fluorescence slope in [5] was -0.374 (inactive). Further, the NADPH fluorescence slope in assay [6] is -1.3e-05 (inactive). In addition, in assay [7], the slope was 0.00585 (inactive). The compound was classed as inactive in assay [8].

For `CCOC(=O)C1CCCN(c2nc3ccccc3nc2C(C#N)C(=O)OCCOC)C1` (centres undefined), in assay [1], the cell count was found to be 542. For the same compound, the inhibition in [1] is -14.7% (inactive); in assay [2], -102% (inactive); in [4], 4.72% (inactive); in [9] it was 6.3% (inactive). The compound also gave a nuclei count in assay [2] of 160%. Besides, the results for the z-score in assay [3] (setting [10]), in [3] (setting [11]) and in assay [3] (setting [12]) were 0.574, 2.29 and -0.983, respectively. Also, in assay [5], the fluorescence slope is -0.48 (inactive). For the same compound, in assay [6], the NADPH fluorescence slope was -4.8e-05 (inactive). The slope in assay [7] was 0.0042 (inactive). Moreover, the outcome in assay [8] is “active; weak signal in gallbladder and intestine”.

Turning to `CCCCNC(=O)C(C#N)c1nc2ccccc2nc1N1CCN(c2ccccc2F)CC1` (centres undefined), the cell count in assay [1] is 406. The inhibition in assay [1] was 7.2% (inactive); in assay [2] it was -12% (inactive); in [4] it was -1.12% (inactive); in [9] it was 6.61% (inactive). This compound displayed a nuclei count in assay [2] of 105%. Also, the z-score in assay [3] (setting [10]) was -0.801; in assay [3] (setting [11]) it was -1.22; in [3] (setting [12]) it was 0.341. Further, in assay [5], the fluorescence slope was -0.475 (inactive). Also, the NADPH fluorescence slope in assay [6] was -3.8e-05 (inactive). For the same compound, in [7], the slope is 0.00688 (inactive). Also, the result in assay [8] was inactive.

As for `Cc1cccc(N)c1SC1CCCCC1O` (centres undefined), in [1], the cell count worked out at 420. For the same compound, the inhibition was -5.2% (inactive) in [1], -79.6% (inactive) in [2], 23.9% (inactive) in [4] and 15% (inactive) in [9]. The compound further had a nuclei count in assay [2] of 131%. The z-score in [3] (setting [10]) is 0.781; in assay [3] (setting [11]), -1.44; in assay [3] (setting [12]), -1.09. Besides, the fluorescence slope in assay [5] was -0.46 (inactive). The NADPH fluorescence slope in assay [6] was -2.2e-05 (inactive). Moreover, in [7], the slope is 0.00629 (inactive). Also, in [8], the compound was classed as inactive.

As for `COc1cc(C(=O)Nc2nccs2)cc(OC)c1OC`, in [1], the cell count was determined as 542. In addition, the inhibition in assay [1] was -19.4% (inactive); in assay [2], 53.4% (inactive); in [4], -13.3% (inactive); in assay [9], -0.002% (inactive). In addition, the nuclei count in assay [2] came to 163%. The z-score is 1.12 in [3] (setting [10]), -0.213 in [3] (setting [11]) and 0.494 in [3] (setting [12]). Also, the fluorescence slope in [5] was -0.409 (inactive). Besides, the NADPH fluorescence slope in assay [6] was -6e-05 (inactive). For the same compound, the slope in [7] was 0.00501 (inactive). For the same compound, the outcome in [8] was inactive.

As to `O=C(c1nsnc1-c1ccccc1O)N1CCCCC1`, the cell count in assay [1] is 500. The inhibition in assay [1] is -8% (inactive); in assay [2], -58.8% (inactive); in [4] it was 17.8% (inactive); in assay [9], 24.8% (inactive). Further, the nuclei count in [2] was determined as 86.9%. The z-score is 0.333 in assay [3] (setting [10]), 0.0172 in [3] (setting [11]) and 0.334 in [3] (setting [12]). In [5], the fluorescence slope was -0.563 (inactive). For the same compound, in [6], the NADPH fluorescence slope is -9.1e-06 (inactive). In addition, the slope in [7] was 0.007 (inactive). In addition, the outcome in assay [8] was inactive.
